Results from different studies.
Protocols differ between the studies behind these lines. ≈ marks a conversion by molar mass, not a printed value.
Organism: Staphylococcus aureus

Compound | assay | test system | setting | endpoint | result
O=C1NC(=S)S/C1=C\c1ccc(-c2ccc(N(c3ccccc3)c3ccccc3)cc2)cc1 | microbial killing, broth dilution | ATCC6538 |  | MBC | > 1000 µg/mL
C=CC(=O)Nc1cccc(Sc2nc(Nc3ccc(N4CCN(C)CC4)cc3)ncc2Cl)c1 | microbial growth | NCTC8325 |  | MIC | > 30 µM
CCCCCCCCCCCCCC(O)CC(O)CO (stereo not shown) | microbial growth, broth dilution | ATCC29213 |  | IC50 | 17.2 µg/mL (≈ 59.6 µM)
Cc1cc(Nc2cc(N3CCN(C)CC3)nc(/C=C/c3ccccc3)n2)n[nH]1 | microbial growth | NCTC8325 |  | MIC | > 30 µM
CN[C@H](CC(C)C)C(=O)N[C@H]1C(=O)N[C@@H](CC(N)=O)C(=O)N[C@H]2C(=O)N[C@H]3C(=O)N[C@H](C(=O)N[C@H](C(=O)O)c4cc(O)cc(O)c4-c4cc3ccc4O)[C@H](O)c3ccc(c(Cl)c3)Oc3cc2cc(c3O[C@@H]2O[C@H](CO)[C@@H](O)[C@H](O)[C@H]2O[C@H]2C[C@](C)(N)[C@H](O)[C@H](C)O2)Oc2ccc(cc2Cl)[C@H]1O | microbial growth, disc diffusion | ATCC29213 | 125 µg/disc, 24 h | inhibition zone | 20 mm
CC1(C)S[C@@H]2[C@H](NC(=O)[C@H](N)c3ccccc3)C(=O)N2[C@H]1C(=O)O | microbial growth, agar dilution | ATCC25923 | 26.93 µM | inhibition | 100%
O=c1cccccc1SSc1cccccc1=O | microbial growth, broth dilution | ATCC29213 |  | MIC80 | > 100 µM
CCn1c(-c2nonc2N)nc2c(C#CC(C)(C)O)ncc(OC[C@H]3CCCNC3)c21 | microbial growth | NCTC8325 |  | MIC | > 30 µM
O=C(O)CN1C(=O)/C(=C/c2ccc(-c3ccc(N(c4ccccc4)c4ccccc4)cc3)c3ccccc23)SC1=S | microbial killing, broth dilution | ATCC6538 |  | MBC | > 1000 µg/mL
Clc1ccc(-c2nc3ccccc3[nH]2)cc1Cl | microbial growth, broth dilution | ATCC29213 MSSA |  | MIC | 32 µg/mL
O=C(O)CN1C(=O)/C(=C/c2ccc(-c3ccc(N(c4ccccc4)c4ccccc4)cc3)c3ccccc23)NC1=S | microbial killing, broth dilution | ATCC25923 |  | MBC | > 1000 µg/mL
CCOC(=O)C1=C(C)N2NC(C)(c3ccccc3O)N(C(Cc3c[nH]c4ccccc34)C(=O)O)C2=NC1c1ccc(Cl)cc1 (stereo not shown) | microbial growth | ATCC25923 | 15 µg/mL, 24 h | inhibition zone | 30 mm
CC(C)c1ccc(O)c(=O)cc1 | microbial growth, broth dilution | ATCC29213 |  | MIC80 | 66.7 µM (≈ 11 µg/mL)
O=C(O)CN1C(=O)/C(=C/c2c3ccccc3c(-c3ccc(N(c4ccccc4)c4ccccc4)cc3)c3ccccc23)SC1=S | microbial killing, broth dilution | ATCC25923 |  | MBC | > 1000 µg/mL
Cc1ccc2nc(-n3nc(C)c4c3-c3ccccc3C4=O)sc2c1 | microbial growth, well diffusion | NCIM5021 | 125 µg/mL | inhibition zone | 11 mm
O=C1NC(=S)S/C1=C\c1ccc(-c2ccc(N(c3ccccc3)c3ccccc3)cc2)c2ccccc12 | microbial killing, broth dilution | ATCC25923 |  | MBC | > 1000 µg/mL
Cc1cc(C)c(NC(=O)Nc2ccc3c(c2)OC(F)(F)O3)c(C)c1 | microbial growth | NCTC8325 |  | MIC | > 100 µM
Cc1nn(-c2nc3ccc(Br)cc3s2)c2c1C(=O)c1ccccc1-2 | microbial growth, well diffusion | NCIM5021 | 1000 µg/mL | inhibition zone | 12 mm
O=C(O)CN1C(=O)/C(=C/c2ccc(-c3ccc(N(c4ccccc4)c4ccccc4)cc3)cc2)SC1=S | microbial killing, broth dilution | ATCC6538 |  | MBC | 7.8 µg/mL (≈ 14.9 µM)
O=C(Cc1ccc(Cl)c(C(F)(F)F)c1)Nc1ccc2c(c1)OC(F)(F)O2 | microbial growth | NCTC8325 | 24 h | MIC | > 100 µM

Compound | assay | test system | setting | endpoint | result
CC[C@H](C)[C@H](NC(=O)OCC1c2ccccc2-c2ccccc21)C(=O)Sc1cccccc1=O | microbial growth, broth dilution | ATCC29213 |  | MIC80 | > 100 µM
CC(C(=O)O)N1C2=NC(c3ccc(Cl)cc3)c3c([nH]c(=O)[nH]c3=O)N2NC1(C)c1ccccc1O (stereo not shown) | microbial growth | ATCC25923 | 10 µg/mL, 24 h | inhibition zone | 14 mm
N#C/C(=C\c1ccc(O)c(O)c1)C(=O)NCc1ccccc1 | microbial growth | NCTC8325 |  | MIC | > 30 µM
Cc1ccc2nc(-n3nc(CC(C)C)c4c3-c3ccccc3C4=O)sc2c1 | microbial growth, well diffusion | NCIM5021 | 125 µg/mL | inhibition zone | 11 mm
CC(C)c1cccc(=O)c(O)c1 | microbial growth, broth dilution | ATCC29213 |  | MIC80 | 66.7 µM (≈ 11 µg/mL)
CC(C)Cc1nn(-c2nc3ccc(Cl)cc3s2)c2c1C(=O)c1ccccc1-2 | microbial growth, well diffusion | NCIM5021 | 250 µg/mL | inhibition zone | 10 mm
C#CCCCCCCCCCCCC(O)CC(O)CO (stereo not shown) | microbial growth, broth dilution | ATCC33591 MRSA | drug-resistant strain | IC50 | 86.3 µg/mL (≈ 303 µM)
O=C(N[C@H](CO)[C@H](O)c1ccc([N+](=O)[O-])cc1)C(Cl)Cl | microbial growth | ATCC700699 |  | MIC90 | 62.5 µg/mL (≈ 193 µM)
O=C1NC(=S)S/C1=C\c1c2ccccc2c(-c2ccc(N(c3ccccc3)c3ccccc3)cc2)c2ccccc12 | microbial killing, broth dilution | ATCC43300 |  | MBC | > 1000 µg/mL
CC(C)c1nn(-c2nc3ccc(Cl)cc3s2)c2c1C(=O)c1ccccc1-2 | microbial growth, well diffusion | NCIM5021 | 500 µg/mL | inhibition zone | 11 mm
CC(=O)Oc1cccc2c1[nH]c1c(C3=C[C@@]4(O)CC/C=C\CCCCN5CC[C@@H]3[C@]3(C[C@@H]6/C=C\CCCCN6[C@H]34)C5)nccc12 | microbial growth | MRSA | drug-resistant strain | IC50 | 0.45 µg/mL (≈ 0.742 µM)
O=c1cccccc1Sc1cccccc1=O | microbial growth, broth dilution | ATCC29213 |  | MIC80 | > 100 µM
CNC(=O)c1cc(Oc2ccc(NC(=O)Nc3ccc(Oc4ccccc4)cc3)cc2)ccn1 | microbial growth | NCTC8325 |  | MIC | > 100 µM
CC(C)Cc1nn(-c2nc3ccc(Br)cc3s2)c2c1C(=O)c1ccccc1-2 | microbial growth, well diffusion | NCIM5021 | 250 µg/mL | inhibition zone | 11 mm
O=C(O)CN1C(=O)/C(=C/c2c3ccccc3c(-c3ccc(N(c4ccccc4)c4ccccc4)cc3)c3ccccc23)NC1=S | microbial killing, broth dilution | ATCC25923 |  | MBC | > 1000 µg/mL
COc1c(N2C[C@@H]3CCCN[C@@H]3C2)c(F)cc2c(=O)c(C(=O)O)cn(C3CC3)c12 | microbial growth | ATCC700699 |  | MIC90 | 0.24 µg/mL (≈ 0.598 µM)
Cc1nn(-c2nc3ccc(Cl)cc3s2)c2c1C(=O)c1ccccc1-2 | microbial growth, well diffusion | NCIM5021 | 250 µg/mL | inhibition zone | 10 mm
C#CCCCCCCCCC=CCC(O)CC(O)CO (stereo not shown) | microbial growth, broth dilution | ATCC33591 MRSA | drug-resistant strain | IC50 | > 200 µg/mL
CN(C[C@@H]1COCCO1)S(=O)(=O)Nc1ccc2ccc3ncc(-c4cnn(C)c4)cc3c(=O)c2c1 | microbial growth | NCTC8325 |  | MIC | 30 µM
Cc1nn(-c2nc3ccccc3s2)c2c1C(=O)c1ccccc1-2 | microbial growth, well diffusion | NCIM5021 | 250 µg/mL | inhibition zone | 10 mm
